EBNA-1 inh: blocks EBNA-1 binding to DNA | AID 1950 | 0.34% of 300,000 active | inhibition, % at 14.8 µM | EBNA-1 DNA binding, fluorescence polarization; in the data active = inhibition above about 28%
ZTA DNA inh: counter-screen for EBNA-1 inhibitors: inhibitors of Epstein-Barr virus ZTA | AID 2234 | ZTA-DNA binding, fluorescence polarization | 0.15% of 320,000 active | inhibition, % at 11 µM | P03206; in the data active = inhibition above about 33%
Apaf1 inhib: inhibitors of human Apaf-1 apoptosome; O14727; reconstituted apoptosome caspase-3 activity, DEVD-Rh110 fluorescence; inhibition, % at 20 µM; 0.71% of 330,000 active; active = inhibition of at least 40% at 20 µM
Target sequence (O14727 whole entry, looked up): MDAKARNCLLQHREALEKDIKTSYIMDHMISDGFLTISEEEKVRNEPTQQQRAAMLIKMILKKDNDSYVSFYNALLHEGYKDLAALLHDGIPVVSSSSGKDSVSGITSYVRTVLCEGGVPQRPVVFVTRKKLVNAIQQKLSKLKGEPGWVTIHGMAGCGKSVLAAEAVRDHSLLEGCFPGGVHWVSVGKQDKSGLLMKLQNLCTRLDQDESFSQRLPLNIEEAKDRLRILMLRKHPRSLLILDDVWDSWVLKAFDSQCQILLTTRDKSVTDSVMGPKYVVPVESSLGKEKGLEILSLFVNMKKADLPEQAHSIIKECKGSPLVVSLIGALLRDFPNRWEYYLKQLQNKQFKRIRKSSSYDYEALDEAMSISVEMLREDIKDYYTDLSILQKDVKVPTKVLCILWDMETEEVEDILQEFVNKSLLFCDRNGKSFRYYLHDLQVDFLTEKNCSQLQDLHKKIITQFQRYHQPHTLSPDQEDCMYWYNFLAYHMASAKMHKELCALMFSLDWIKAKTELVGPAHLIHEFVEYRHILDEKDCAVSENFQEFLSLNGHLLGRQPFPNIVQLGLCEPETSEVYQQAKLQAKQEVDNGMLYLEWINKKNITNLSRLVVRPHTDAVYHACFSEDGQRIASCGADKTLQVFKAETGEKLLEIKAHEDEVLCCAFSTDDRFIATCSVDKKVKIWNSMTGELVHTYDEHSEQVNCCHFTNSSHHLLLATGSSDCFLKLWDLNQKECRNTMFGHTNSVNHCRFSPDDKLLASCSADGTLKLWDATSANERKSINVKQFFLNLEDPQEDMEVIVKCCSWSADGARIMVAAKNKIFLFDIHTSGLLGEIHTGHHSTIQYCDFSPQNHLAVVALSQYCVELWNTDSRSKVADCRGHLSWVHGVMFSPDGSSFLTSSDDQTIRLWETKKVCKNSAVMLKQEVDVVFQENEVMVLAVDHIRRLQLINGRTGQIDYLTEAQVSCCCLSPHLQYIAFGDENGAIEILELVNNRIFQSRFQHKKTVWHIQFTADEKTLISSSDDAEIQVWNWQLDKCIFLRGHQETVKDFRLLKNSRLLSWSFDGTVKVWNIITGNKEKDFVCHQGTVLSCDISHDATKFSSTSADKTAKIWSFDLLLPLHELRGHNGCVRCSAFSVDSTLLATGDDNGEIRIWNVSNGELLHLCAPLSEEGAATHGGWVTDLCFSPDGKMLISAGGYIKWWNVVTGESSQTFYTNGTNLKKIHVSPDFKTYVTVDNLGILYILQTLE
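Assay system: Apoptosome proteins | Medium: pH 7.5 Hepes buffer with CHAPS, BSA, DTT | Also added: Cytochrome c and DEVD-Rh110 substrate | Times: 30 min plus 50 min, RT | Detection: Rhodamine 110 fluorescence at Ex 480/Em 540 nm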
PfGluPho inh: PfG6PD (Plasmodium falciparum) enzyme inhibition; PfGluPho enzyme, NADPH resazurin-diaphorase fluorescence; inhibition, % at 20 µM; 0.78% of 350,000 active; AID 504690;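 active = inhibition reaching at least a set limit at 20 µM in the primary screen, cut at about 59% in these data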
UBC13 polyUb: blocks human UBC13 polyubiquitin chain formation; P61088; TR-FRET; inhibition, % at 20 µM; 0.47% of 330,000 active; AID 485273; in the data active = inhibition above about 45%, passing the limit was not always enough
M18AAP inhibitor: blocks P. falciparum M18 aspartyl aminopeptidase; recombinant PfM18AAP, H-Glu-NHMec fluorogenic cleavage; inhibition, % at 7.35 µM; 1.2% of 290,000 active; AID 1822;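 active = inhibition above the campaign mean inhibition over all tested compounds plus 3 SD, cut at about 28% in these data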
PfGluPho conf: PfG6PD inhibition, single-dose confirmed; inhibition, % at 20 µM; AID 504753; shares compounds with PfGluPho inh; 34% of 2,400 active; recombinant PfGluPho, NADPH-diaphorase-resazurin fluorescence;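 active = inhibition of at least 50% at 20 µM in any single replicate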
Diaph ctr 10uM: inhibits diaphorase or oxidizes, flagging false PfG6PD hits. shares compounds with PfGluPho inh. diaphorase-coupled resazurin reduction, fluorescence, NADPH 10 uM. inhibition, % at 20 µM. 39% of 820 active;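 active = average inhibition reaching 50% or more with the compound at 20 µM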;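 also: resorufin red fluorescence formed as diaphorase reduces resazurin using NADPH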
Diaph ctr 30uM: diaphorase inhibition or oxidation at 30 uM NADPH. shares compounds with PfGluPho inh. Diaphorase/resazurin coupled assay, resorufin fluorescence. inhibition, % at 20 µM. 29% of 820 active;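 active = inhibition averaging 50% or more, tested at 20 µM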
Each line names hits and unclear results; the compound was inactive in the other large screens (follow-up assays come after a bar, where shown). Hits are enriched below; roughly 2.9% of the tested compounds scored in any of these assays.

CC(C)CN(C(=O)COC(=O)c1ccc2ccccc2n1)C1CCS(=O)(=O)C1 (stereo unspecified)	none
CN1C(=O)CSc2ccc(NC(=O)N3CCc4ccccc43)cc21	PfGluPho inh 86.8 | PfGluPho conf 59.5 | Diaph ctr 10uM inactive | Diaph ctr 30uM inactive
CN(C)c1ccc(NC(=O)c2cc3c(=O)n4ccccc4nc3n2C)cc1	PfGluPho inh 61.6 | PfGluPho conf inactive
CCOc1ccc(/C=C/C(=O)N(CC)CC(=O)Nc2ccc3c(c2)OCCO3)cc1OCC	none
CCCCOC(=O)C1=C(C)Nc2ncnn2C1c1ccc(OCC)c(OC)c1 (stereo unspecified)	PfGluPho inh 61.6 | PfGluPho conf inactive
N#CC1=C2SCN(c3ccccc3)CN2C(=O)CC1c1c(Cl)cccc1Cl (stereo unspecified)	PfGluPho inh 85.5, M18AAP inhibitor 36.1 | PfGluPho conf inactive
C[C@H](CO)N1C[C@H](C)[C@H](CN(C)C(=O)Cc2cccnc2)Oc2ncc(Br)cc2C1=O	none (no result: EBNA-1 inh, ZTA DNA inh, Apaf1 inhib, UBC13 polyUb, M18AAP inhibitor)
COc1ccccc1NS(=O)(=O)c1cc(NC(=O)C2CCC2)ccc1N1CCCCC1	PfGluPho inh 60.0 | PfGluPho conf inactive
O=C(OC1CCCCC1=O)c1cccc(S(=O)(=O)N2CCOCC2)c1 (stereo unspecified)	none (no result: M18AAP inhibitor)
CCCn1c(/N=C/c2ccccc2O)nc2ccccc21	none
O=C(CN1C(=O)C2CC=CCC2C1=O)NCC(=O)Nc1ccc(F)c(F)c1 (stereo unspecified)	none (no result: M18AAP inhibitor)
O=C1SC(SC(=Nc2ccccc2)Nc2ccccc2)C(=O)N1c1ccccc1 (stereo unspecified)	PfGluPho inh 59.9 | PfGluPho conf inactive
CCOC(=O)C1(CCOC)CCCCC1=O (stereo unspecified)	none (no result: EBNA-1 inh, ZTA DNA inh, Apaf1 inhib, UBC13 polyUb, M18AAP inhibitor)
S=c1nc2[nH]c3ccccc3c2n[nH]1	PfGluPho inh 66.4 (no result: EBNA-1 inh, ZTA DNA inh, Apaf1 inhib, UBC13 polyUb, M18AAP inhibitor) | PfGluPho conf inactive
CSc1ccc(NC(N)=S)cc1	none
Cc1ccc(C(=O)NC(C)c2ccccc2)cc1S(=O)(=O)N1CCOCC1 (stereo unspecified)	none
Cc1cc2ncn(/N=C/c3ccc(-c4ccccc4)o3)c2cc1C	PfGluPho inh 73.0 | PfGluPho conf inactive
O=C(/C=C/c1ccccc1)NC(NC(=S)Nc1ccc(Cl)cc1Cl)C(Cl)(Cl)Cl (stereo unspecified)	PfGluPho inh 61.8 | PfGluPho conf inactive
CC(=O)Nc1cc2c(cc1[N+](=O)[O-])-c1ccccc1C2O (stereo unspecified)	PfGluPho inh 80.9 (no result: EBNA-1 inh, ZTA DNA inh, Apaf1 inhib, UBC13 polyUb, M18AAP inhibitor) | PfGluPho conf 83.4 | Diaph ctr 10uM inactive | Diaph ctr 30uM inactive
COC(=O)c1sc(S(=O)(=O)Nc2ccc(C)c(C)c2)c(C(=O)OC)c1C	none
Clc1ccc(-c2cn3cc(Cl)ccc3n2)cc1	PfGluPho inh 72.2 | PfGluPho conf inactive
COc1ccc2[nH]c(=O)cc(C(=O)O)c2c1	none
N#CC1=C2SCN(Cc3ccccc3)CN2C(=O)CC1c1ccccc1F (stereo unspecified)	PfGluPho inh 61.0 | PfGluPho conf inactive
O=C(OCC(=O)N1CCCC1)c1ccccc1C(=O)c1ccccc1	none (no result: EBNA-1 inh, M18AAP inhibitor)
O=C(Nc1nc2ccccc2n1Cc1ccccc1)c1ccco1	PfGluPho inh 79.8 | PfGluPho conf inactive
N#CC1=C2SCN(c3ccccc3)CN2C(=O)CC1c1cccs1 (stereo unspecified)	PfGluPho inh 70.7, M18AAP inhibitor 37.4 | PfGluPho conf inactive
CCOC(=O)C(C)On1c(-c2cccc(Cl)c2)nc2ccc([N+](=O)[O-])cc21 (stereo unspecified)	PfGluPho inh 64.5 | PfGluPho conf inactive
O=C(NC1CCCCCC1)C(Cc1ccccc1)n1cccc1 (stereo unspecified)	none
O=C(O)c1cccc(C(=O)O)c1Br	none
O=C(NCCOc1ccc(F)cc1)C1CCC(=O)N(CCN2CCOCC2)C1 (stereo unspecified)	none
CCOc1ccc(CNc2ccc(N3CCCC3)cc2)cc1	EBNA-1 inh 79.0, ZTA DNA inh 85.8, PfGluPho inh 94.8 | PfGluPho conf 81.5 | Diaph ctr 10uM inactive | Diaph ctr 30uM inactive
CCN(C[C@H]1N[C@@](Cc2ccccc2)(C(=O)OC)[C@H]2C(=O)N(Cc3ccccc3)C(=O)[C@@H]12)C(=O)COc1ccccc1	none (no result: EBNA-1 inh, ZTA DNA inh, M18AAP inhibitor)
Cc1ccc(N(CC(=O)N/N=C/c2cccs2)S(C)(=O)=O)cc1Cl	PfGluPho inh 105.9 | PfGluPho conf 74.9 | Diaph ctr 10uM 70.0 | Diaph ctr 30uM 65.3
O=C1CCc2cccc(O)c2N1	none (no result: EBNA-1 inh, ZTA DNA inh, Apaf1 inhib, UBC13 polyUb, M18AAP inhibitor)
Cc1ccc2nc(-c3ccc(-c4ccccn4)s3)cn2c1	PfGluPho inh 64.6 | PfGluPho conf inactive
O=C(Nc1nc2ccccc2n1CCN1CCOCC1)c1ccc(Cl)cc1	PfGluPho inh 67.9 | PfGluPho conf inactive
O=C(Nc1ccccc1Cl)c1c(F)c(F)c(F)c(F)c1F	none
COc1cc(/C=C/C(=O)O[C@H]2[C@H](O[C@@H]3O[C@@H](C)[C@H](O)[C@@H](O)[C@H]3O)[C@@H](O)[C@H](OCCc3ccc(O)c(OC)c3)O[C@@H]2CO)ccc1O	none (no result: EBNA-1 inh, ZTA DNA inh, M18AAP inhibitor)
C[C@@H]1CN([C@@H](C)CO)C(=O)c2cc(Br)cnc2O[C@H]1CN(C)C(=O)Cc1ccccn1	none (no result: EBNA-1 inh, ZTA DNA inh, Apaf1 inhib, UBC13 polyUb, M18AAP inhibitor)
Cc1ccc(SCCC(=O)NC2CC2)cc1	none
O=S(=O)(c1ccc(NC(=S)NC2CCCC2)cc1)N1CCCC1	none
N#CC1=C2SCN(Cc3ccco3)CN2C(=O)CC1c1c(F)cccc1Cl (stereo unspecified)	PfGluPho inh 65.7 | PfGluPho conf inactive
COCCCN1C(=O)c2ccc(C(=O)Nc3ccc(C)cc3C)cc2C1=O	none
CCN(CC)CCNC(=O)c1ccc(NC(=O)COc2ccc3c(c2)CCC3)cc1	none (no result: EBNA-1 inh, M18AAP inhibitor)
Cc1ccc(NC(=O)c2ccc(NCCc3ccccc3)c([N+](=O)[O-])c2)cc1F	none
O=C(N/N=C/c1ccccc1O)C1(O)c2ccccc2-c2ccccc21	none
COc1ccc(NC(=S)NC(=O)/C=C/c2ccco2)cc1	none
Cc1ccc(NC(=O)/C(=C/c2cccs2)NC(=O)c2ccco2)c(C)c1	none
Cc1ccc2nc(-c3ccccc3)cn2c1	PfGluPho inh 79.0 | PfGluPho conf inactive
Cc1cc(C)c2ccc(Cl)cc2n1	none
CN(C)c1ccc(C(=O)Nc2nc3c(s2)CCCC3)cc1	none
O=S(=O)(N=C1C=CC(=NS(=O)(=O)c2ccccc2)c2ccccc21)c1ccccc1	PfGluPho inh 61.8 (no result: EBNA-1 inh, ZTA DNA inh, Apaf1 inhib, UBC13 polyUb, M18AAP inhibitor) | PfGluPho conf inactive
COc1ccc(-n2c(CCc3ccccc3)n[nH]c2=S)cc1	none
c1ccc(SSc2ccccn2)nc1	PfGluPho inh 68.0 (no result: M18AAP inhibitor) | PfGluPho conf 57.7 | Diaph ctr 10uM inactive | Diaph ctr 30uM inactive
O=C(Nc1ccc(SC(F)F)cc1)C12CCC(CC1)C2	PfGluPho inh 72.3 | PfGluPho conf inactive
CCCCC1C2=C(CC(C)(C)CC2=O)OC2=C1C(=O)CC(C)(C)C2	none
COc1cc(CNc2ccc(N3CCCC3)cc2)cc(Cl)c1OC	EBNA-1 inh 110.7, ZTA DNA inh 127.4, PfGluPho inh 75.4 | PfGluPho conf 75.5 | Diaph ctr 10uM inactive | Diaph ctr 30uM inactive
COc1ccccc1-n1c(SCC(=O)NCc2ccc3c(c2)OCO3)nc2cc([N+](=O)[O-])ccc21	PfGluPho inh 95.2 | PfGluPho conf inactive
